Calb FLC – C. albicans growth inhibition with fluconazole, primary screen, CaCi-2 strain, Alamar Blue fluorescence | C. albicans CaCi-2 (fluconazole-resistant clinical isolate) + fluconazole, 48 h | 300,000 tested, 0.57% active | growth inhibition, % (concentration not given with the values) | AID 1979, 2009;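 active means growth inhibition above about 58% in most replicates, limit read from the data, passing the limit was not always enough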;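 further: all wells also contain fluconazole at 8 µg/ml as a sub-toxic cotreatment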
procasp7 counter – procaspase-7 activators, primary screen, counter-screen for procaspase-3 activator project, biochemical, absorbance, HTS, human; Caspase-7 (Homo sapiens), P55210; recombinant procaspase-7, Ac-DEVD-pNA absorbance 405 nm; D23A/D198A/D206A triple mutant, cannot self-cleave; scale: DMSO 0, 5 µM enzyme 100; activation, % at 8.5 µM; 330,000 tested, 0.093% active; AID 463210, 2010;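 active means percent activation above the screen-wide mean plus 3 SD, cut at about 25% in these data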
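Assay system: Uncleavable procaspase-7 mutant enzyme | Input: 2 µM procaspase-7 mutant as dispensed | Timing: 1 h compound preincubation, 2 h substrate cleavage, 25 °C | Repeats: One well per compound | Control set: DMSO wells as 0%, DMSO with 5 µM added PC-7 as 100% | Technique: Epi-absorbance of released pNA at 405 nm, two timepoints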
HIF act – HIF pathway transcriptional activators, primary screen, cell-based, U2OS HRE-luciferase, luminescence | U2OS HRE-luciferase reporter; normalized: DMSO 0%, desferrioxamine 100% | activation, % at 7.5 µM (by protocol) | 300,000 tested, 0.32% active;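 active means mean activation of at least 10% of the iron chelator positive control signal, with at least half of replicates also reaching 10%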
procasp3 activ – activators of human procaspase-3 D3A mutant, primary screen, biochemical, absorbance, PC-3 D3A mutant, single concentration | recombinant procaspase-3 D3A, Ac-DEVD-pNA absorbance 405 nm | Caspase-3 (Homo sapiens), P42574 | activation, % at 8.5 µM | AID 463141, 2010 | 330,000 tested, 0.11% active;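 active means activation above the mean of all tested compounds plus 3 SD, cut at about 21% in these data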
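Compound: 8.5 µM single point, 0.8% DMSO / Material: Autoprocessing-dead procaspase-3 D3A mutant enzyme / Timing: 1 h preincubation plus 2 h reaction at 25 °C / Medium: Zinc-free HEPES/NaCl buffer with 0.01% Triton X-100 at pH 7.4 / Technique: 405 nm absorbance of p-nitroaniline, reads at 0 and 120 min / Repeats: one well per compound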
GAA850 FXN act – FXN promoter activators, primary screen, cell-based, luciferase luminescence, HEK293 lucGAA850; HEK293 lucGAA850 FXN promoter luciferase reporter, 24 h; percent of 10 µM SAHA response; AID 540364, 2011; 360,000 tested, 0.56% active; activation, % at 6 µM;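 active means activation above the average of all compounds screened plus 3 SD, cutoff fixed separately per campaign, cut at about 7.5% in these data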
Neddylation inh – inhibitors of cullin neddylation, primary screen, biochemical, TR-FRET, uHTS, NAE and Ubc12. NEDD8-conjugating enzyme Ubc12 (Homo sapiens) + NEDD8-activating enzyme E1 regulatory …. 360,000 tested, 0.58% active. inhibition, % at 25 µM. AID 651699, 2012; in the data active means inhibition above about 36%
Target sequence (P61081 whole entry, looked up): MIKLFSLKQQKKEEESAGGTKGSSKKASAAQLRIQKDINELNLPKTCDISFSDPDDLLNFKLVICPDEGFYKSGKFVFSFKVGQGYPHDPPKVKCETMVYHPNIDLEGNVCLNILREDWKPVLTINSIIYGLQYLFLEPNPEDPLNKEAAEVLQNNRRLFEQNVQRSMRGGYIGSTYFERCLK
Target sequence (Q13564 whole entry, looked up): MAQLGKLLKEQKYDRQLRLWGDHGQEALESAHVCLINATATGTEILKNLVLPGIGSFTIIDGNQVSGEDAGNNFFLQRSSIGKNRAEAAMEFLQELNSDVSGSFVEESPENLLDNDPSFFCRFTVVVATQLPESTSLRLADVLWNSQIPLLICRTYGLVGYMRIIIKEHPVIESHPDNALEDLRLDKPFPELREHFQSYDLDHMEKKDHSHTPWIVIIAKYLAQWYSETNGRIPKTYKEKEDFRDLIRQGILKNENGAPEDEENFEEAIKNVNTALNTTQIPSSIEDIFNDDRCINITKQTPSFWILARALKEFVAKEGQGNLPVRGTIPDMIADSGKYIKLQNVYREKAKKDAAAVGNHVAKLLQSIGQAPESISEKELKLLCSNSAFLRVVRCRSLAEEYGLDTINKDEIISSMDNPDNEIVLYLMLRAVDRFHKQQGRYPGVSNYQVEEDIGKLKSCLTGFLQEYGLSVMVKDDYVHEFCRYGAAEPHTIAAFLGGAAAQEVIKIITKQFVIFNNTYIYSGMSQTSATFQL
GAA30 counter – GAA30 FXN promoter activators, confirmation, counter-screen for GAA850 frataxin promoter activator project, cell-based, luminescence, HEK293, lucGAA30, triplicate; HEK293 lucGAA30 FXN promoter luciferase, 24 h; DMSO = 0%, 5 µM ipriflavone = 100%; AID 588350, 2011; shares compounds with GAA850 FXN act; activation, % at 6 µM; 1,900 tested, 66% active;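 active means mean activation above the mean of solvent-only control wells plus 3 SD, cut at about 22% in these data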;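 further: counterscreen of GAA850 promoter hits where activity marks nonselective or luminescence artifacts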
GAA850 confirm – FXN GAA850 promoter activators in reporter cells, confirmation, cell-based, luminescence, HEK293 lucGAA850, triplicate; 1,900 tested, 86% active; shares compounds with GAA850 FXN act; HEK293 lucGAA850 FXN promoter luciferase reporter, 24 h; 100% = activation by SAHA; activation, % at 6 µM;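 active means mean activation above a set limit taken from the primary screen, cut at about 8% in these data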
Neddyl conf – blockade of NEDD8 conjugation to cullin – biochemical, TR-FRET, single concentration, confirmation; shares compounds with Neddylation inh; TR-FRET cullin neddylation biochemical assay; calls only at 25 µM; 1,800 tested, 13% active; in the data active means inhibition above about 40%;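 further: neddylation substrate is the cullin 1 ring ligase complex with SKP2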
Of the large screens only hits and unclear results are named; the others gave an inactive call (follow-up assays come after a bar, where shown). Rows were chosen to be rich in hits. Some 1.9% of all compounds tested hit in one or more screens of this group.

CN(/N=C/c1cccnc1)c1cnc2ccccc2n1	GAA850 FXN act 9.3, Neddylation inh 45 | GAA30 counter 132 | GAA850 confirm 34 | Neddyl conf inactive
CCCC1NC(=O)c2cccnc2-n2c1nc1ccc(C)cc1c2=O (stereo not drawn)	none (no result: Calb FLC, procasp7 counter, HIF act, procasp3 activ)
c1ccc2nc(-c3ccc(N4CCOCC4)cc3)ccc2c1	none
O=C(OC1CCCC1)c1ccc(Cl)cc1Cl	none (no result: Calb FLC, procasp7 counter, HIF act, procasp3 activ)
Cc1sc2ncnc(N3CCC(C(=O)Nc4cc(C(F)(F)F)ccc4OCC(F)(F)F)CC3)c2c1C	none (no result: Calb FLC, procasp7 counter, HIF act, procasp3 activ)
CN(C)CCCN(C(=O)c1cc2ccccc2oc1=O)c1nc2ccc(F)cc2s1	none
COc1ccc2ccc(OC)c(/C=N/NC(=O)c3cc4ccccc4o3)c2c1	none (not shown: Calb FLC, procasp7 counter, HIF act, procasp3 activ, Neddylation inh)
CCN1C(=O)[C@H]2[C@H]3CN=C(SCc4ccc(C)cc4)N3[C@@](CC)(C(=O)OC)[C@H]2C1=O	none (no result: Calb FLC, HIF act)
N#Cc1ccc(/C=C(\C(=O)C(=O)O)c2ccc3ccccc3n2)cc1	GAA850 FXN act 8.3, Neddylation inh 39.3 | GAA30 counter 131.8 | GAA850 confirm 43.0 | Neddyl conf inactive
Cc1ccc(-n2nc3ccc(NC(=O)C(C)C)cc3n2)cc1	GAA850 FXN act 7.9, Neddylation inh 43 | GAA30 counter 106 | GAA850 confirm 38 | Neddyl conf inactive
c1ccc2[nH]c(SCc3ccc(-c4nnco4)cc3)nc2c1	none
CC12CCC(C(=O)NNc3ccc([N+](=O)[O-])cc3)(OC1=O)C2(C)C (stereo not drawn)	none
CC(NS(=O)(=O)c1ccc(Br)cc1)C(c1cccs1)N1CCN(C)CC1 (stereo not drawn)	GAA850 FXN act 17 | GAA30 counter inactive | GAA850 confirm inactive
COC(=O)c1cc(=O)nc2sc(-c3cccs3)nn12	Neddylation inh 49 | Neddyl conf inactive
COc1ccc(-c2cnnc(N/N=C/c3ccc(O)cc3)n2)cc1	GAA850 FXN act 7.6 | GAA30 counter 68 | GAA850 confirm 36
COC(=O)c1cc(S(=O)(=O)NCC2CCN(Cc3cc(C)ccc3C)CC2)c[nH]1	none
COc1ccc(S(=O)(=O)N2CCCN(S(=O)(=O)c3ccc(OC)c(C)c3)CC2)cc1C	GAA850 FXN act 8.3 (no result: HIF act) | GAA30 counter 29.6 | GAA850 confirm 17.4
COc1ccccc1NS(=O)(=O)c1cc(NC(=O)/C=C/c2cccs2)ccc1N1CCOCC1	GAA850 FXN act 9.9 | GAA30 counter inactive | GAA850 confirm inactive
CCN1C(=O)[C@H]2[C@@H](c3ccc(C)cc3)N3C(=O)N(c4ccc(OC)cc4)C(=O)[C@@]3(CC)[C@H]2C1=O	none
COc1cc2ccnc(C=O)c2cc1OC	none (no result: Calb FLC, procasp7 counter, HIF act, procasp3 activ)
COc1cn(-c2ccccc2)nc1C(=O)Nc1ccc(C)cc1	none
CC(=O)Nc1ccc(/C=N/NC(=O)c2cc(-c3ccco3)nc3ccccc23)cc1	none
O=C1C2C3C=CC(C3)C2C(=O)N1c1cccc2ccccc12 (stereo not drawn)	none
CCN(CC)S(=O)(=O)c1cccc(-c2cn3cc(C)ccc3n2)c1	Neddylation inh 39.3 | Neddyl conf inactive
C[C@@H]1CN([C@@H](C)CO)C(=O)CCCn2cc(nn2)CO[C@H]1CN(C)S(=O)(=O)c1ccc2c(c1)OCCCO2	none (no result: Calb FLC, procasp7 counter, HIF act, procasp3 activ)
CCCCOC(=O)c1cc(-c2ccc(/C=N/n3cnnc3)o2)ccc1Cl	none (not shown: Neddylation inh)
Cc1cccc(C)c1Nc1c(-c2ccc(N3CCOCC3)cc2)nc2cnccn12	none (not shown: Neddylation inh)
COCc1cc(C)nc(OCC(=O)N/N=C/c2ccc(-c3cc([N+](=O)[O-])ccc3C)o2)c1C#N	none
CCCCOC(=O)/C=C/c1ccc(OC(=O)OC)c(OC(=O)OC)c1	GAA850 FXN act 10 | GAA30 counter 63 | GAA850 confirm 32
COc1ccccc1N(C)S(=O)(=O)c1ccc(Cl)c(C(=O)NCC2(N(C)C)CCCCC2)c1	GAA850 FXN act 12 | GAA30 counter 25 | GAA850 confirm inactive
COc1cc(NC(=O)C2C3CCC(O3)C2C(=O)O)cc(OC)c1 (stereo not drawn)	none
CCc1ccc(-c2cc(C(=O)Nc3c(C)n(C)n(-c4ccccc4)c3=O)c3ccccc3n2)s1	Neddylation inh 41.3 | Neddyl conf inactive
Cc1cc(F)ccc1-c1cc(C(=O)NC2CCCCC2)[nH]n1	none (no result: Calb FLC, procasp7 counter, HIF act, procasp3 activ)
Cc1ccc(C(O)c2ncc(-c3ccc(C(F)(F)F)cc3)[nH]2)cc1F (stereo not drawn)	none (no result: Calb FLC, procasp7 counter, HIF act, procasp3 activ)
CCOC(=O)c1cc(-c2ccc(OC)cc2)n(CCC(=O)NCCN2CCC(C)CC2)c1C	GAA850 FXN act 17 | GAA30 counter 26 | GAA850 confirm 15
COc1ccc(NC(=O)c2cc(C3CCCCN3C(=O)c3cc(C(C)(C)C)nn3C)on2)c(C)c1 (stereo not drawn)	none (no result: Calb FLC, procasp7 counter, HIF act, procasp3 activ)
CC(C)(C)n1nnnc1C(c1cccs1)N(Cc1ccc(Cl)cc1)CC1CCCO1 (stereo not drawn)	GAA850 FXN act 7.8 | GAA30 counter inactive | GAA850 confirm 17
Cc1ccc(NC(=O)CN2C(=O)NC3(CCCCC3C)C2=O)cc1S(=O)(=O)N1CCOCC1 (stereo not drawn)	none (no result: Calb FLC, procasp7 counter, HIF act, procasp3 activ)
